Legend:
[1] = tested on: Ad4; assay: Ad4 yield reduction assay; type: cell-based, human adenovirus type-4; details: A549 cells, 10 μM olomoucine II, 100 μM cidofovir or both
Outline: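 Confluent A549 monolayers were infected with 2,000 PFU/well Ad4 (multistep growth curve, MOI 0.01) for 1 h at 37°C with rocking. They were rinsed, then kept in medium with 10 μM test compound, 100 μM cidofovir, or both. Cells and media were harvested separately at 6–96 h, and released and total virus were titrated on A549 cells. The 0 h point is the inoculum.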

[2] = WST-1 cytotoxicity assay, A549 cells; type: cell-based; details: human, A549 cells (human lung carcinoma epithelial cells)
Outline: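 A549 cells were grown in DMEM with 10% heat-inactivated FBS and antibiotics, then exposed to test compound. Viability was measured with a WST-1 kit, following the kit protocol, as absorbance at 450 nm.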

[3] = WST-1 cytotoxicity assay, HFFF cells; type: cell-based, human; details: human, HFFF cells (human fetal foreskin fibroblasts), confluent
[4] = tested on: HFFF cells; assay: WST-1 cytotoxicity assay, HFFF cells; type: cell-based, human; details: 2.4–5.3 μM olomoucine II, WST-1, fibroblasts
[5] = tested on: CDK9; details: cited from earlier work
[6] = tested on: human fetal foreskin fibroblast cells; assay: Apoptosis as caspase-3/7 activity; type: cell-based; details: 15–50 μM olomoucine II; 24, 48, 72 h
Outline: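 Confluent HFFF cells (DMEM, 10% heat-inactivated FBS) were exposed for 24, 48 or 72 h to test compound dilutions, to mock treatment, or to serum deprivation. Caspase-3/7 activity was read by Caspase-Glo 3/7 luminescence, following the kit protocol. Values are blank-subtracted relative luminescence units ± SD.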

For `Nc1ccn(C[C@@H](CO)OCP(=O)(O)O)c(=O)n1` [Cidofovir, (S)-1-[3-hydroxy-2-(phosphonylmethoxy)propyl]-cytosine, reference compound], the “Reduction of total virus yield” value ([1]; 24 h post-infection) was 2 log (log10 PFU), the “Reduction of total virus yield” value ([1]; 48 h post-infection) was 2 log and the “Reduction of total virus yield” value ([1]; 96 h post-infection) was 3 log.

`CC[C@H](CO)Nc1nc(NCc2ccccc2O)c2ncn(C(C)C)c2n1` [Olomoucine II, 6-(2-hydroxybenzylamino)-2-{[(1R)-(hydroxymethyl)propyl]amino}-9-isopropylpurine] gave a CC50 at 48 h [2] greater than 100 µM, a CC50 at 96 h [2] greater than 100 µM and a CC50 at 120 h [2] greater than 100 µM. The CC50 at 24 h [3] was greater than 100 µM, the CC50 at 48 h [3] was 73 ± 4 µM and the CC50 at 72 h [3] was 16 ± 2 µM. For the same compound, the CC50 at 96 h [3] was 17 ± 2 µM, the CC50 at 168 h [3] was 16 ± 3 µM and the “Cytotoxicity at antiviral IC50 levels” value [4] was “no significant cytotoxicity was detected”. The “Higher inhibitory activity for CDK9 compared with roscovitine” value [5] was 10 fold, the “Reduction of total virus yield” value ([1]; 24 h post-infection) was 5 log (log10 PFU) and the “Reduction of total virus yield” value ([1]; 48 h post-infection) was 1 log. The “Reduction of total virus yield” value ([1]; 96 h post-infection) was “no overall effect on virus yield” and the Caspase-3/7 activity [6] was “caspase activation”.

For `CC[C@H](CO)Nc1nc(NCc2ccccc2)c2ncn(C(C)C)c2n1` [Roscovitine, 2-(R)-(1-ethyl-2-hydroxyethylamino)-6-benzylamino-9-isopropylpurine, reference compound], the CC50 at 48 h [2] was greater than 100 µM, the CC50 at 96 h [2] was greater than 100 µM and the CC50 at 120 h [2] was greater than 100 µM. For the same compound, the CC50 at 24 h [3] was greater than 100 µM, the CC50 at 48 h [3] was 84 ± 5 µM and the CC50 at 72 h [3] was 21 ± 2 µM. For the same compound, the CC50 at 168 h [3] was 30 ± 4 µM.
